Assay results reported in ChEMBL document CHEMBL1122629, “Potent and selective antagonists of the antidiuretic responses to arginine-vasopressin based on modifications of [1-(beta-mercapto-beta,beta-pentamethylenepropionic acid),2-D-isoleucine,4- valine]arginine-vasopressin at position 4” (J Med Chem, 1984).

What was measured:
[1] = test system: Rattus norvegicus; assay: Compound was evaluated in vivo for anti-vasopressor activity in rats and pA2 value is negative logarithm of effective dose (ED); format: functional, organism-based; conditions: read-out: pA2 (converted)
In short: (§1)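 Intravenous vasopressor assay in phenoxybenzamine-treated rats under urethane anaesthesia, agonist USP posterior pituitary reference standard. ED is the dose (nmol/kg) that reduces the response to 2x units of agonist to that of 1x unit given before antagonist. […] Means ± SE, number of assays given.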

[2] = species: Rattus norvegicus; assay: Anti-oxytocic activity on isolated rat uterus in presence of 0.5 mM of Mg2+. pA2 value is negative logarithm of effective dose (ED); format: functional; conditions: read-out: pA2 (converted)
In short: (§2)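 Isolated rat uterus, with USP posterior pituitary reference standard as agonist. Antagonism expressed as pA2.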

[3] = species: Rattus norvegicus; assay: Antidiuretic activity in rats and pA2 value is negative logarithm of effective dose (ED); format: functional, organism-based; conditions: Urine, read-out: pA2 (converted)
In short: (§3)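 Antidiuretic assay in rats under ethanol anaesthesia against the USP posterior pituitary reference standard. Standard given 20 min after antagonist, or 10 min for analogues lacking agonism. Each peptide given at a high and a low dose. ED is the dose (nmol/kg) that cuts the response to 2x units of agonist to the response to 1x unit given before antagonist. […] Means ± SE, n assays.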

[4] = test system: Rattus norvegicus; assay: Compound was evaluated in vivo for anti-oxytocic activity in rat uteri. pA2 value is negative logarithm of effective dose (ED); format: functional, organism-based; conditions: read-out: pA2 (converted)
In short: (§4)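 Rat uterus in situ, with synthetic oxytocin as agonist. ED is the dose (nmol/kg) that lowers the response to 2x units of agonist to that of 1x unit given before antagonist.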

[5] = species: Rattus norvegicus; assay: Anti-oxytocic activity on isolated rat uterus in absence of Mg2+. pA2 value is negative logarithm of effective dose (ED); format: functional; conditions: read-out: pA2 (converted); in short: as §2
[6] = species: Rattus norvegicus; assay: In vitro anti-oxytocic activity on isolated rat uteri in absence of Mg2+. pA2 value is negative logarithm of effective dose (ED); format: functional; conditions: read-out: pA2 (converted); in short: as §2
[7] = species: Rattus norvegicus; assay: Anti-oxytocic activity in rat uterus pA2 value is negative logarithm of effective dose (ED); format: functional, organism-based; conditions: read-out: pA2 (converted)
[8] = test system: Rattus norvegicus; assay: Evaluated in vivo for logarithm effective dose (ED); format: functional, organism-based
[9] = test system: Rattus norvegicus; assay: Compound was evaluated in vivo for anti-oxytocic activity in rat uterus. pA2 value is negative logarithm of effective dose (ED); format: functional, organism-based; conditions: read-out: pA2 (converted); in short: as §4
[10] = test system: Rattus norvegicus; assay: In vivo anti-vasopressor activity in phenoxybenzamine-treated rats under urethane anesthesia is measured as effective dose; format: functional; in short: as §1
[11] = test system: Rattus norvegicus; assay: In vivo antidiuretic activity in rat measured as dose that reduced the response seen with 2x units of agonist to equal the response seen with 1x unit of agonist administered before antagonist; format: functional, Urine; in short: as §3
[12] = Ratio of anti-vasopressor ED50 to antiantidiuretic ED50; format: functional, Urine
In short: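 Ratio of antivasopressor ED to antiantidiuretic ED. Each ED is the dose (nmol/kg) that lowers the response to 2x units of agonist to that of 1x unit before antagonist. Measured in rats: vasopressor assay in phenoxybenzamine-treated, urethane-anaesthetised animals; antidiuretic assay under ethanol anaesthesia.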

[13] = species: Rattus norvegicus; assay: Anti-oxytocic activity in rat uterus and effective dose (ED) was reported.; format: functional; in short: as §4

## CC[C@@H](C)[C@H]1NC(=O)CC2(CCCCC2)SSC[C@@H](C(=O)N2CCC[C@H]2C(=O)N[C@@H](CCCN=C(N)N)C(=O)NCC(N)=O)NC(=O)[C@H](CC(N)=O)NC(=O)[C@H]([C@@H](C)CC)NC(=O)[C@H](Cc2ccccc2)NC1=O
[1]
  Kb: 380 nM
[2]
  Kb: 15.1 nM
[3]
  Kb: 9.12 nM
[4]
  Kb: 126 nM
[5]
  Kb: 33.9 nM

## CC[C@@H]1NC(=O)[C@H](Cc2ccccc2)NC(=O)[C@@H]([C@H](C)CC)NC(=O)CC2(CCCCC2)SSC[C@@H](C(=O)N2CCC[C@H]2C(=O)N[C@@H](CCCN=C(N)N)C(=O)NCC(N)=O)NC(=O)[C@H](CC(N)=O)NC1=O [listing 1 of 2 here]
[1]
  Kb: 186 nM
[2]
  Kb: 93.3 nM
[3]
  Kb: 6.03 nM
[6]
  Kb: 32.4 nM
[7]
  Kb: 224 nM

## CC[C@@H](C)[C@H]1NC(=O)CC2(CCCCC2)SSC[C@@H](C(=O)N2CCC[C@H]2C(=O)N[C@@H](CCCN=C(N)N)C(=O)NCC(N)=O)NC(=O)[C@H](CC(N)=O)NC(=O)[C@H](C)NC(=O)[C@H](Cc2ccccc2)NC1=O
[1]
  Kb: 933 nM
[2]
  Kb: 33.9 nM
[3]
  Kb: 17.4 nM
[7]
  Kb: 724 nM
[5]
  Kb: 31.6 nM

## NC(=O)CNC(=O)[C@H](CCCN=C(N)N)NC(=O)[C@@H]1CCCN1C(=O)[C@@H]1CSSC2(CCCCC2)CC(=O)N[C@H](Cc2ccccc2)C(=O)N[C@@H](Cc2ccccc2)C(=O)N[C@@H](CO)C(=O)N[C@@H](CC(N)=O)C(=O)N1
[2]
  Kb: 14.8 nM
[3]
  Kb: 46.8 nM
[8]
  in vivo pA2 effective dose (as concentration): 23.4 nM
[7]
  Kb: 200 nM
[5]
  Kb: 22.9 nM

## CC[C@@H](C)[C@H]1NC(=O)CC2(CCCCC2)SSC[C@@H](C(=O)N2CCC[C@H]2C(=O)N[C@@H](CCCN=C(N)N)C(=O)NCC(N)=O)NC(=O)[C@H](CC(N)=O)NC(=O)[C@H]([C@@H](C)O)NC(=O)[C@H](Cc2ccccc2)NC1=O
[2]
  Kb: 20.4 nM
[3]
  Kb: 12.3 nM
[8]
  in vivo pA2 effective dose (as concentration): 148 nM
[9]
  Kb: 135 nM
[5]
  Kb: 7.94 nM

## CCC[C@@H]1NC(=O)[C@H](Cc2ccccc2)NC(=O)[C@@H]([C@H](C)CC)NC(=O)CC2(CCCCC2)SSC[C@@H](C(=O)N2CCC[C@H]2C(=O)N[C@@H](CCCN=C(N)N)C(=O)NCC(N)=O)NC(=O)[C@H](CC(N)=O)NC1=O
[2]
  Kb: 15.8 nM
[3]
  Kb: 97.7 nM
[8]
  in vivo pA2 effective dose (as concentration): 110 nM
[7]
  Kb: 295 nM
[5]
  Kb: 14.8 nM

## CC[C@@H]1NC(=O)[C@H](Cc2ccccc2)NC(=O)[C@@H]([C@H](C)CC)NC(=O)CC2(CCCCC2)SSC[C@@H](C(=O)N2CCC[C@H]2C(=O)N[C@@H](CCCN=C(N)N)C(=O)NCC(N)=O)NC(=O)[C@H](CC(N)=O)NC1=O [listing 2 of 2 here]
[10]
  ED: 12 nmol/kg
[11]
  ED: 0.41 nmol/kg
[12]
  Ratio: 29
[13]
  ED: 19 nmol/kg
